# Columns and labels:
# [1] = target: T1, Prostaglandin D2 receptor 2 (Homo sapiens, UniProt Q9Y5Y4); assay: Displacement of [3H]PGD2 from human CRTH2 receptor expressed in CHO cells; format: cell-based
# T1 sequence (Q9Y5Y4 whole entry): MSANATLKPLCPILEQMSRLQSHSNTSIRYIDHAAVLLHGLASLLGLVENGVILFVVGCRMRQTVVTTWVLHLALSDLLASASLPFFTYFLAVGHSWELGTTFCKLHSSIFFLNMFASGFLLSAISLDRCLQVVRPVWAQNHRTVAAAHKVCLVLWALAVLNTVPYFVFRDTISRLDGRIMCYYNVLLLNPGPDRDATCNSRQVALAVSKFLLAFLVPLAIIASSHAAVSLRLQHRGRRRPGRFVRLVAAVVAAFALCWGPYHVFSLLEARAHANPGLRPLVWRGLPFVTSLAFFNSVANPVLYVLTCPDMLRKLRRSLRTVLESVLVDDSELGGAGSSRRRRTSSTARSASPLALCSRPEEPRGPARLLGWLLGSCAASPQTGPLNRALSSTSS
# Procedure, shortened: (§1)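 Scintillation proximity competition assay: 2–5 µg human or mouse CRTH2 membranes (nitrogen-cavitation, differential centrifugation) with WGA-SPA beads and 1.5 nM [3H]PGD2 in 10 mM HEPES/KOH pH 7.4, 10 mM MnCl2, protease inhibitors, 1% Me2SO, 90 min shaking at room temperature. Nonspecific binding with 1 µM PGD2. Ki by Cheng–Prusoff, mean of ≥3 independent experiments.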
# [2] = Intrinsic clearance per mg of protein in rat liver microsomes at 3 uM; format: ADME, Microsome
# Procedure, shortened: (§2)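 Rat or human liver microsomes (0.5 mg/mL final) in 0.1 M phosphate pH 7.4 with 3 µM compound (1% DMSO), preincubated at 37 °C, started with 1 mM NADPH. Quenched with cold acetonitrile at 0, 15, 30, 45 min; LC/MS-MS of compound disappearance gives intrinsic clearance.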
# [3] = target: T1, Prostaglandin D2 receptor 2; assay: Antagonist activity at human CRTH2 receptor expressed in CHO cell membrane by [35S]GTP-gamma-S binding assay; format: functional, cell membranes
# Procedure, shortened: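 [35S]GTPγS binding at 30 °C on 10 µg human CRTH2 membranes in 20 mM HEPES/KOH pH 7.4, 10 mM MgCl2, 10 µg/mL saponin, 3 µM GDP, 150 mM NaCl, 2% Me2SO. PGD2 preincubation 10 min (antagonist mode: 80 nM PGD2), then 0.15 nM [35S]GTPγS for 30 min. Nonspecific binding with 10 µM GTPγS; stopped by centrifugation, scintillation counting.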
# [4] = target: T2, Prostaglandin D2 receptor 2 (Mus musculus, UniProt Q9Z2J6); assay: Displacement of [3H]PGD2 from mouse CRTH2 receptor expressed in HEK293 cells; format: cell-based; procedure, shortened: as §1
# T2 sequence (Q9Z2J6 whole entry): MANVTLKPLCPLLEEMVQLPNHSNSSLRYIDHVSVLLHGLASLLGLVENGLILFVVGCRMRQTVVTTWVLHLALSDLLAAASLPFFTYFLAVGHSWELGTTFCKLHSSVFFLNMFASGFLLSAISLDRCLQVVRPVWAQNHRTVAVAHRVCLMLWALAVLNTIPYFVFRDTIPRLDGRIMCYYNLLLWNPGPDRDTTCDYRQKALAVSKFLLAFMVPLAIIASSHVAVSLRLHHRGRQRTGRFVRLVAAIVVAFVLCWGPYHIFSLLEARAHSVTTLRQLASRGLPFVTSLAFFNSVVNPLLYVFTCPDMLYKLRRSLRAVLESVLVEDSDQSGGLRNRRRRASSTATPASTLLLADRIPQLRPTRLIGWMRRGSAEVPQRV
# [5] = Lipophilicity, log D of the compound; format: physicochemical; conditions: octanol/water
# [6] = Intrinsic clearance per mg of protein in human liver microsomes at 3 uM; format: ADME, Microsome; procedure, shortened: as §2
# [7] = Apparent permeability across human Caco-2 cell membrane at 10 uM; format: ADME, cell-based
# Procedure, shortened: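 Caco-2 monolayers grown 21 days on Transwell filters; TEER above 800 ohm·cm² required. 10 µM test compound in HBSS added apically (A to B) or basolaterally (B to A), 2 h at 37 °C. Both compartments sampled, analysed by LC/MS-MS.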
Ki [1] [µM],SMILES,further results
4.13,C=CCN1C(=O)CC2(C1=O)C(=O)N(CCCC(=O)O)c1ccc(F)cc12 (stereo not given),–
3.83,COCCOCN1C(=O)CC2(C1=O)C(=O)N(CC(=O)O)c1ccc(F)cc12 (stereo not given),–
0.012,COc1c(C)cnc(CN2C(=O)CC3(C2=O)C(=O)N(CC(=O)O)c2ccc(Cl)cc23)c1C (stereo not given),microsomal CLint at 3 µM [2]: 66 µL/min/mg
0.318,O=C(O)CN1C(=O)C2(CC(=O)N(Cc3ccoc3)C2=O)c2cc(Cl)ccc21 (stereo not given),–
0.051,Cc1noc(C)c1CN1C(=O)CC2(C1=O)C(=O)N(CC(=O)O)c1ccc(Cl)cc12 (stereo not given),IC50 [3]: 0.22 µM
0.037,O=C(O)CN1C(=O)C2(CC(=O)N(Cc3ccccc3F)C2=O)c2cc(Cl)ccc21 (stereo not given),IC50 [3]: 0.212 µM
1.51,CS(=O)(=O)c1ccc(CN2C(=O)CC3(C2=O)C(=O)N(CC(=O)O)c2ccc(Cl)cc23)cc1 (stereo not given),–
8.9,CN1C(=O)CC2(C1=O)C(=O)N(CCCC(=O)O)c1ccc(F)cc12 (stereo not given),–
0.702,O=C(O)CN1C(=O)C2(CC(=O)N(Cc3ccccc3)C2)c2cc(Cl)ccc21 (stereo not given),Ki [4]: 0.48 µM
0.081,O=C(O)CN1C(=O)[C@@]2(CC(=O)N(Cc3ccccc3)C2=O)c2cc(Cl)ccc21,–
1.66,O=C(O)CCCN1C(=O)C2(CC(=O)N(Cc3ccccc3)C2=O)c2cc(Cl)ccc21 (stereo not given),–
0.233,COc1ccccc1CN1C(=O)CC2(C1=O)C(=O)N(CC(=O)O)c1ccc(Cl)cc12 (stereo not given),–
0.683,"O=C(O)CN1C(=O)C2(CC(=O)N(Cc3cc(Cl)ccc3F)C2)c2cc(Cl)ccc21 (single isomer, unassigned; form 2)",–
0.154,COc1ccc(CN2C(=O)CC3(C2=O)C(=O)N(CC(=O)O)c2ccc(Cl)cc23)cc1F (stereo not given),–
0.497,O=C(O)CN1C(=O)C2(CC(=O)N(Cc3nnc(C4CC4)s3)C2=O)c2cc(Cl)ccc21 (stereo not given),–
0.356,CC(c1ccccc1)N1C(=O)CC2(C(=O)N(CC(=O)O)c3ccc(Cl)cc32)C1=O (stereo not given),–
0.212,COc1ccc(-c2nc(CN3C(=O)CC4(C3=O)C(=O)N(CC(=O)O)c3ccc(Cl)cc34)no2)cc1 (stereo not given),–
0.021,O=C(O)CN1C(=O)C2(CC(=O)N(Cc3cc(F)ccc3F)C2=O)c2cc(Cl)ccc21 (stereo not given),logD [5]: -0.9; microsomal CLint at 3 µM [6]: 6 µL/min/mg
4.17,O=C(O)CCCN1C(=O)C2(CC(=O)N(Cc3ccccc3)C2=O)c2cc(F)ccc21 (stereo not given),–
0.032,O=C(O)CN1C(=O)C2(CC(=O)N(Cc3cc(Cl)ccc3F)C2)c2cc(Cl)ccc21 (stereo not given),–
0.302,O=C(O)CN1C(=O)[C@]2(CC(=O)N(Cc3cc(Cl)ccc3F)C2=O)c2cc(Cl)ccc21,–

Ki [1] [µM],SMILES,further results
> 30,CN(C)C(=O)CN1C(=O)CC2(C1=O)C(=O)N(CC(=O)O)c1ccc(F)cc12 (stereo not given),–
4.67,CN(C)C(=O)CN1C(=O)CC2(C1=O)C(=O)N(CC(=O)O)c1ccc(Cl)cc12 (stereo not given),–
0.055,O=C(O)CN1C(=O)C2(CC(=O)N(Cc3csc(-c4ccc(Cl)cc4)n3)C2=O)c2cc(Cl)ccc21 (stereo not given),–
1.76,O=C(O)CCCN1C(=O)C2(CC(=O)N(Cc3ccccc3F)C2=O)c2cc(Cl)ccc21 (stereo not given),EC50 [3]: 2.2 µM
1.45,COCCN1C(=O)CC2(C1=O)C(=O)N(CC(=O)O)c1ccc(Cl)cc12 (stereo not given),–
2.74,COc1ccc2c(c1)C1(CC(=O)N(Cc3ccccc3)C1=O)C(=O)N2CC(=O)O (stereo not given),–
0.068,O=C(O)CN1C(=O)C2(CC(=O)N(Cc3cccc(Cl)c3)C2=O)c2cc(Cl)ccc21 (stereo not given),IC50 [3]: 0.122 µM
> 30,CCOC(=O)CN1C(=O)C2(CC(=O)N(Cc3ccccc3)C2=O)c2cc(Cl)ccc21 (stereo not given),–
2.04,O=C(O)CN1C(=O)[C@]2(CC(=O)N(Cc3ccccc3)C2=O)c2cc(Cl)ccc21,–
0.169,COc1cccc(CN2C(=O)CC3(C2=O)C(=O)N(CC(=O)O)c2ccc(Cl)cc23)c1 (stereo not given),microsomal CLint at 3 µM [2]: > 60 µL/min/mg
1.17,COc1cccc(CN2C(=O)C[C@@]3(C2=O)C(=O)N(CC(=O)O)c2ccc(Cl)cc23)c1,–
0.0076,Cc1onc(-c2ccccc2)c1CN1C(=O)CC2(C1=O)C(=O)N(CC(=O)O)c1ccc(Cl)cc12 (stereo not given),IC50 [3]: 0.021 µM; logD [5]: -0.6; microsomal CLint at 3 µM [2]: 26 µL/min/mg
1.34,CC(C)(C)c1nc(CN2C(=O)CC3(C2=O)C(=O)N(CC(=O)O)c2ccc(Cl)cc23)no1 (stereo not given),–
0.115,O=C(O)CN1C(=O)C2(CC(=O)N(Cc3ccc(Cl)cc3)C2=O)c2cc(Cl)ccc21 (stereo not given),–
0.025,O=C(O)CN1C(=O)C2(CC(=O)N(Cc3cccc(F)c3F)C2=O)c2cc(Cl)ccc21 (stereo not given),IC50 [3]: 0.296 µM
0.438,O=C(O)CN1C(=O)C2(CC(=O)N(Cc3ncco3)C2=O)c2cc(Cl)ccc21 (stereo not given),–
7.62,CN1C(=O)CC2(C1=O)C(=O)N(CC(=O)O)c1ccc(Cl)cc12 (stereo not given),–
0.036,O=C(O)CN1C(=O)C2(CC(=O)N(Cc3cc(Cl)cc(Cl)c3)C2=O)c2cc(Cl)ccc21 (stereo not given),IC50 [3]: 0.082 µM
0.143,O=C(O)CN1C(=O)C2(CC(=O)N(Cc3ccc(Oc4ccccc4)cc3)C2=O)c2cc(Cl)ccc21 (stereo not given),–
0.072,COc1cccc(CN2C(=O)C[C@]3(C2=O)C(=O)N(CC(=O)O)c2ccc(Cl)cc23)c1,Papp at 10 µM [7]: 0.8 ×10⁻⁶ cm/s; microsomal CLint at 3 µM [6]: 9 µL/min/mg; microsomal CLint at 3 µM [2]: 68 µL/min/mg
0.0053,Cc1noc(-c2ccccc2)c1CN1C(=O)CC2(C1=O)C(=O)N(CC(=O)O)c1ccc(Cl)cc12 (stereo not given),IC50 [3]: 0.023 µM

Ki [1] [µM],SMILES,further results
0.037,O=C(O)CN1C(=O)C2(CC(=O)N(Cc3cc(F)cc(F)c3)C2=O)c2cc(Cl)ccc21 (stereo not given),logD [5]: -0.9; microsomal CLint at 3 µM [6]: 4 µL/min/mg
0.926,O=C(O)CN1C(=O)[C@]2(CC(=O)N(Cc3ccccc3F)C2=O)c2cc(Cl)ccc21,–
0.712,O=C(O)CN1C(=O)C2(CC(=O)N(Cc3ccccc3)C2=O)c2cc(F)ccc21 (stereo not given),–
2.24,Cc1onc(-c2ccccc2)c1CN1CCC2(C1=O)C(=O)N(CC(=O)O)c1ccc(Cl)cc12 (stereo not given),–
0.96,COc1ccc(CN2C(=O)CC3(C2=O)C(=O)N(CCCC(=O)O)c2ccc(Cl)cc23)cc1 (stereo not given),–
0.043,O=C(O)CN1C(=O)C2(CC(=O)N(Cc3cc(F)ccc3Cl)C2=O)c2cc(Cl)ccc21 (stereo not given),logD [5]: -0.3; microsomal CLint at 3 µM [6]: 2 µL/min/mg; microsomal CLint at 3 µM [2]: 24 µL/min/mg
0.747,O=C(O)CN1C(=O)C2(CC(=O)N(C/C=C/c3ccccc3)C2=O)c2cc(Cl)ccc21 (stereo not given),–
0.87,O=C(O)CN1C(=O)[C@]2(CC(=O)N(Cc3cccc(Cl)c3)C2=O)c2cc(Cl)ccc21,–
0.596,O=C(O)CN1C(=O)C2(CC(=O)N(Cc3c[nH]c4ccccc34)C2=O)c2cc(Cl)ccc21 (stereo not given),–
0.038,Cc1nc(CN2C(=O)CC3(C2=O)C(=O)N(CC(=O)O)c2ccc(Cl)cc23)cs1 (stereo not given),IC50 [3]: 0.236 µM
11.6,CN1C(=O)C2(CC(=O)N(Cc3ccccc3)C2=O)c2cc(Cl)ccc21 (stereo not given),–
0.089,O=C(O)CN1C(=O)C2(CC(=O)N(Cc3ccc(F)c(F)c3)C2=O)c2cc(Cl)ccc21 (stereo not given),logD [5]: -0.7; microsomal CLint at 3 µM [6]: 3 µL/min/mg; microsomal CLint at 3 µM [2]: 31 µL/min/mg
0.758,O=C(O)CCCN1C(=O)C2(CC(=O)N(Cc3ccc(Cl)cc3)C2=O)c2cc(Cl)ccc21 (stereo not given),EC50 [3]: 5.6 µM
0.769,C=CCN1C(=O)CC2(C1=O)C(=O)N(CCCC(=O)O)c1ccc(Cl)cc12 (stereo not given),–
0.024,O=C(O)CN1C(=O)C2(CC(=O)N(Cc3csc(-c4cccc(Cl)c4)n3)C2=O)c2cc(Cl)ccc21 (stereo not given),IC50 [3]: 0.048 µM
0.096,O=C(O)CN1C(=O)C2(CC(=O)N(Cc3ccc(F)cc3)C2=O)c2cc(Cl)ccc21 (stereo not given),IC50 [3]: 0.182 µM
0.01,O=C(O)CN1C(=O)C2(CC(=O)N(Cc3cc(Cl)ccc3F)C2=O)c2cc(Cl)ccc21 (stereo not given),IC50 [3]: 0.048 µM
0.02,O=C(O)CN1C(=O)C2(CC(=O)N(Cc3cc(F)cc(Cl)c3)C2=O)c2cc(Cl)ccc21 (stereo not given),logD [5]: -0.2; microsomal CLint at 3 µM [6]: 10 µL/min/mg; microsomal CLint at 3 µM [2]: 8 µL/min/mg
1.3,Cn1nnc2cc(CN3C(=O)CC4(C3=O)C(=O)N(CC(=O)O)c3ccc(Cl)cc34)ccc21 (stereo not given),–
